According to ChEMBL document CHEMBL4118273, “Design, Synthesis, and Biological Evaluation of Pyrimido[4,5- d]pyrimidine-2,4(1 H,3 H)-diones as Potent and Selective Epidermal Growth Factor Receptor (EGFR) Inhibitors against L858R/T790M Resistance Mutation” (J Med Chem, 2018):
In brackets after ≈: the same amount, converted by molar mass.

Legend:
[1] = biological target: T1, Epidermal growth factor receptor (Homo sapiens, UniProt P00533); assay: Inhibition of recombinant human GST-tagged EGFR (668 to 1210 residues) expressed in baculovirus expression system using Poly(Glu,Tyr)4:1 as substrate after 1 hr by ELISA
T1 sequence (P00533 whole entry, the tested form may be a part): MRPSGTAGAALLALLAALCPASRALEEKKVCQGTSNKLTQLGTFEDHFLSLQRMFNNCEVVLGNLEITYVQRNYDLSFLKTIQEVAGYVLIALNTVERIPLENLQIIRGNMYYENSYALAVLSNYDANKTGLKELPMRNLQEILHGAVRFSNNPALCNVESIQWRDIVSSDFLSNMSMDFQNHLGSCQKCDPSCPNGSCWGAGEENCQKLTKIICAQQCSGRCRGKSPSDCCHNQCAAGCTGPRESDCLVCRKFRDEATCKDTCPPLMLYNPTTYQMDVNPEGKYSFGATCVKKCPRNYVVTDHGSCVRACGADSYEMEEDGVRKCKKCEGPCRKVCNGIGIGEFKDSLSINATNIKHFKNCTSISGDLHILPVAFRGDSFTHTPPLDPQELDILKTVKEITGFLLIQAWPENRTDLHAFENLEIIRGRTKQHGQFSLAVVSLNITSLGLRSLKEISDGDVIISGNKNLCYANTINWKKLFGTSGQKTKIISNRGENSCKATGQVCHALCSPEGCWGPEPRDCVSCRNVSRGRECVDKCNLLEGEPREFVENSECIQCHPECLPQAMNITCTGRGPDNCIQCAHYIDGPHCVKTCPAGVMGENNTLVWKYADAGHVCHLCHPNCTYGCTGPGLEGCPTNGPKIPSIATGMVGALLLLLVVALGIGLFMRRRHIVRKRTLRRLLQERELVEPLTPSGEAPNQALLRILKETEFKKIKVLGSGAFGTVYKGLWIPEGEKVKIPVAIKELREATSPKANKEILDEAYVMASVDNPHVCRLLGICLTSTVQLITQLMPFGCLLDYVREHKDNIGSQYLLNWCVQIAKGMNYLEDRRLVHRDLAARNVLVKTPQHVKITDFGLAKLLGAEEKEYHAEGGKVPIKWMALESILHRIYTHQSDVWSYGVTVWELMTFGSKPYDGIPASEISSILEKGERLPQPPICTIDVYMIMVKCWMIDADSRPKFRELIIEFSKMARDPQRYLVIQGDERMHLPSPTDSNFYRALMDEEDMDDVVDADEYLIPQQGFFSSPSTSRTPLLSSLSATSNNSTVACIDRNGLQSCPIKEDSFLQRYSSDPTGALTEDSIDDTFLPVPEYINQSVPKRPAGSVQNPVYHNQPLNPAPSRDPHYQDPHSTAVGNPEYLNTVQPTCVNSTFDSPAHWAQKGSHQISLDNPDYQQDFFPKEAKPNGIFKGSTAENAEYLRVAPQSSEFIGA

[2] = biological target: Epidermal growth factor receptor (Homo sapiens, UniProt P00533, L858R/T790M); assay: Inhibition of recombinant human GST-tagged EGFR L858R/T790M double mutant expressed in baculovirus expression system using Poly(Glu,Tyr)4:1 as substrate after 1 hr by ELISA
Sequence of Epidermal growth factor receptor (Homo sapiens, UniProt P00533, L858R/T790M) (P00533 25-1210 T790M/L858R limits assumed): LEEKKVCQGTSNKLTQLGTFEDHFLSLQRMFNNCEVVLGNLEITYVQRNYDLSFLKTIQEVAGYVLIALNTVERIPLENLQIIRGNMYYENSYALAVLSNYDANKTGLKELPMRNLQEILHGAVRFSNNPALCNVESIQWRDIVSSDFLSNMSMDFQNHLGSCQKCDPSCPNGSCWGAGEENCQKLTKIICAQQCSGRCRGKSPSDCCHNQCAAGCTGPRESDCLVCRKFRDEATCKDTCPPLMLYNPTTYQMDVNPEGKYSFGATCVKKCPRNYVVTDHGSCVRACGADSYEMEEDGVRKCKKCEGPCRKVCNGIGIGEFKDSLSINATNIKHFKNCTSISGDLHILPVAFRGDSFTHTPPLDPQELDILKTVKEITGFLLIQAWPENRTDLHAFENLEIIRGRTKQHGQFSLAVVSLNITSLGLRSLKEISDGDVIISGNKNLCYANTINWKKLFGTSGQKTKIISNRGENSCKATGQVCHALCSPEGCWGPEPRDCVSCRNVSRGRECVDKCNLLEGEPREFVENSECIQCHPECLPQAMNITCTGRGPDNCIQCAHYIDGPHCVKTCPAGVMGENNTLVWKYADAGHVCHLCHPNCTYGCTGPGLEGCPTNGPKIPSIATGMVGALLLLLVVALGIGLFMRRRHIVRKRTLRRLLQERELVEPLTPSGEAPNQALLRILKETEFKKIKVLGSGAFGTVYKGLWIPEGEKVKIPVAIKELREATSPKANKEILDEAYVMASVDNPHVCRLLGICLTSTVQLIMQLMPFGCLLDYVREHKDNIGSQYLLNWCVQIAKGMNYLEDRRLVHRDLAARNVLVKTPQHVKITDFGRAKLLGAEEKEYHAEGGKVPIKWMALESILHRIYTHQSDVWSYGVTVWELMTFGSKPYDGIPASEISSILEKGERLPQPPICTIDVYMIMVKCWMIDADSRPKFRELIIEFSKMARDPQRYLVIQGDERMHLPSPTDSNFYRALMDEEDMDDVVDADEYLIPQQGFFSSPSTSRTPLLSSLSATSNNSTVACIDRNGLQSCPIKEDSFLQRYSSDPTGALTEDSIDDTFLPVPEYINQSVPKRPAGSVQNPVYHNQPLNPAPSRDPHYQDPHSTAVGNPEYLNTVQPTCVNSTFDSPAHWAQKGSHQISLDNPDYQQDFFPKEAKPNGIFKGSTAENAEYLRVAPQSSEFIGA

Homo sapiens [3] = species: Homo sapiens; assay: Selectivity ratio of IC50 for recombinant human GST-tagged EGFR (668 to 1210 residues) expressed in baculovirus expression system to IC50 for recombinant human GST-tagged EGFR L858R/T790M double mutant expressed in baculovirus expression system
Procedure, shortened: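 ELISA-based EGFR tyrosine kinase assay run on wild-type and L858R/T790M enzymes. IC50 values come from at least three independent determinations, reported as means ± SD. Selectivity is the wild-type IC50 divided by the L858R/T790M IC50.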

A-431 [4] = assay: Cytotoxicity against human A431 cells harboring wild type EGFR assessed as reduction in cell viability after 72 hrs by SRB assay; assay type: cell-based; conditions: A-431, 72 h
Procedure, shortened: (§1)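 Cell growth inhibition measured by sulforhodamine B colorimetric assay in H1975 (EGFR L858R/T790M) and A431 (overexpressed wild-type EGFR) cells; IC50 values are means ± SD of at least three independent determinations. Selectivity is taken as the A431:H1975 IC50 ratio.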

Homo sapiens [5] = species: Homo sapiens; assay: Selectivity index, ratio of IC50 for human A431 cells harboring wild type EGFR to IC50 for human NCI-H1975 cells harboring EGFR L858R/T790M double mutant; procedure, shortened: as §1
[6] = Aqueous solubility in pH 7.4 PBS buffer by UV-Visible spectrophotometric method; assay type: physicochemical
Procedure, shortened: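 Solubility determined in 0.1 M PBS, pH 7.4, by UV-visible spectrophotometry.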

[7] = biological target: T1, Epidermal growth factor receptor; assay: Inhibition of wild type EGFR phosphorylation in EGF-stimulated human A431 cells up to 1000 nM by Western blot method
Procedure, shortened: (§2)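 A431 cells lysed in Tris-HCl pH 6.8 buffer with DTT, SDS and glycerol; equal protein amounts resolved on 8% SDS-PAGE, transferred to nitrocellulose and probed for p-EGFR (Y1068), total EGFR, p-AKT (Ser473), total AKT and GAPDH.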

[8] = biological target: T1, Epidermal growth factor receptor; assay: Inhibition of wild type EGFR in EGF-stimulated human A431 cells assessed as reduction in Akt phosphorylation at Ser-473 residue up to 1000 nM by Western blot method; procedure, shortened: as §2
[9] = Apparent permeability from apical to basolateral side in MDCK2 cells at 2 uM after 2.5 hrs by LC-MS/MS method; assay type: ADME, cell-based, Canis lupus familiaris, MDCK-II; conditions: dog, MDCK
[10] = Efflux ratio of apparent permeability from apical to basolateral side in MDCK2 cells at 2 uM after 2.5 hrs by LC-MS/MS method; assay type: ADME, cell-based, Canis lupus familiaris, MDCK-II; conditions: dog, MDCK
[11] = Half life in human liver microsomes at 0.1 uM after 60 mins in presence of NADPH by LC-MS/MS analysis; assay type: ADME, microsome
Procedure, shortened: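 Human or mouse liver microsomes (0.33 mg/mL protein) in 0.1 M Tris/HCl pH 7.4 with 5 mM MgCl2, 1 mM NADPH, 0.01% DMSO and 0.005% BSA; test compound at 0.1 µM final, 37 °C for 60 min. Aliquots at 0, 7, 17, 30 and 60 min quenched by methanol precipitation, centrifuged and analysed by LC-MS/MS.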

Cytochrome P450 2C9 = Cytochrome P450 2C9 (Homo sapiens, UniProt P11712); assay: Inhibition of human CYP2C9 (unknown origin); assay type: ADME
Sequence of Cytochrome P450 2C9 (P11712 whole entry): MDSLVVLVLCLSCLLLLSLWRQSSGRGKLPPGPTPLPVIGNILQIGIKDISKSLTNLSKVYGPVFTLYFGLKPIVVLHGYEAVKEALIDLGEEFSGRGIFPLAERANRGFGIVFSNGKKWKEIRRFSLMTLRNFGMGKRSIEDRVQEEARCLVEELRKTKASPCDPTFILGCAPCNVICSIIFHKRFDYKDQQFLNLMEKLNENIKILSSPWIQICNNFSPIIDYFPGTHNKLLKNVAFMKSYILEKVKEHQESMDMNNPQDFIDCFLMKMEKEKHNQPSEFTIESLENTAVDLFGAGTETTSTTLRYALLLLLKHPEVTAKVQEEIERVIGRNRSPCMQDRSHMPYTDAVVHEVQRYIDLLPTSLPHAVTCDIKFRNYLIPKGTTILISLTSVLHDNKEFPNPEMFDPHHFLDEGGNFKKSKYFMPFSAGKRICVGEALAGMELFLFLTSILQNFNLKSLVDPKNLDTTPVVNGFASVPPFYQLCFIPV

Cytochrome P450 2C19 = Cytochrome P450 2C19 (Homo sapiens, UniProt P33261); assay: Inhibition of human CYP2C19 (unknown origin); assay type: ADME
Sequence of Cytochrome P450 2C19 (P33261 whole entry): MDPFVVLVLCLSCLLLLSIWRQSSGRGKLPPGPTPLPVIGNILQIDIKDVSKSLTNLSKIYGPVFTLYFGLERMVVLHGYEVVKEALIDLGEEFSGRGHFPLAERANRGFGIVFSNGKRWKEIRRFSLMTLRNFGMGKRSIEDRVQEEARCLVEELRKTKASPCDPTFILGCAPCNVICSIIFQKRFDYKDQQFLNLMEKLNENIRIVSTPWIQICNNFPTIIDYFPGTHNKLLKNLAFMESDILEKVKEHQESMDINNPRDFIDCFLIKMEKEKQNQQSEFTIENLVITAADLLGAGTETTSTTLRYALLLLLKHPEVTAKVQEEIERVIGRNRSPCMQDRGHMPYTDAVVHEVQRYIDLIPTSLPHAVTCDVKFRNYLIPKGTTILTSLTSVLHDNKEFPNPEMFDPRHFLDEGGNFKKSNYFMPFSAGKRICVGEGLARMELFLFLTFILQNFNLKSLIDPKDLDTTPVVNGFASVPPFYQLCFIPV

Cytochrome P450 2D6 = Cytochrome P450 2D6 (Homo sapiens, UniProt P10635); assay: Inhibition of human CYP2D6 (unknown origin); assay type: ADME
Sequence of Cytochrome P450 2D6 (P10635 whole entry): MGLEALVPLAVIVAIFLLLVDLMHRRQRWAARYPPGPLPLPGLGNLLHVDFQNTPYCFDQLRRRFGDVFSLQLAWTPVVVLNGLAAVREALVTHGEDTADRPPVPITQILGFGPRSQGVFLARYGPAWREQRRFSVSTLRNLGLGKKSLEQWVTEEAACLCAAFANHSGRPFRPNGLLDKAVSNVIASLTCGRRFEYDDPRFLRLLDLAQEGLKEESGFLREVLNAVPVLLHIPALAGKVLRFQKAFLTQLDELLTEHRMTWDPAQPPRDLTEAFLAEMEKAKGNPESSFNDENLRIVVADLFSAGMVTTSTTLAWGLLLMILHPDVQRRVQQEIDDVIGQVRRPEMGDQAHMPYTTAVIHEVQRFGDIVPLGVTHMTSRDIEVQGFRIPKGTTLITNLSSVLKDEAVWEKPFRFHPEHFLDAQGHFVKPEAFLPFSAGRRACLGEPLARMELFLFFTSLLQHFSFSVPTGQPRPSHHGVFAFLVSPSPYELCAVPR

Cytochrome P450 3A4 = Cytochrome P450 3A4 (Homo sapiens, UniProt P08684); assay: Inhibition of human CYP3A4 (unknown origin); assay type: ADME
Sequence of Cytochrome P450 3A4 (P08684 whole entry): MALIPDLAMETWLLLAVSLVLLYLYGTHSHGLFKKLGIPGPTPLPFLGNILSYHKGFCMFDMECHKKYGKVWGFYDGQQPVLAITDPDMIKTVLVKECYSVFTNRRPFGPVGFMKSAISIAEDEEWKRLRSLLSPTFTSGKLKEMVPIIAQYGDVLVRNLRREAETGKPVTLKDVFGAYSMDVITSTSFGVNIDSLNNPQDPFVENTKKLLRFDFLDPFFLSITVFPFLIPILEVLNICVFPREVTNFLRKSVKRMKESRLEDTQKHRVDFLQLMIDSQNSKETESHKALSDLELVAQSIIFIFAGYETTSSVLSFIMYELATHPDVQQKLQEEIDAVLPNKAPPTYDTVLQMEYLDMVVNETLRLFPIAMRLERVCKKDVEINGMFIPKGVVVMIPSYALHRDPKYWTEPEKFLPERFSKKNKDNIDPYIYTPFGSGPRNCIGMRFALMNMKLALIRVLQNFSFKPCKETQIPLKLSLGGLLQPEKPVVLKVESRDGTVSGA

[12] = Half life in ICR mouse at 1 mg/kg, iv by LC-MS/MS analysis; assay type: ADME, organism-based; conditions: in vivo
[13] = Cmax in ICR mouse at 1 mg/kg, iv by LC-MS/MS analysis; assay type: ADME, organism-based; design: dose 1 mg/kg, route intravenous; conditions: in vivo
[14] = AUC (0 to infinity) in ICR mouse at 1 mg/kg, iv by LC-MS/MS analysis; assay type: ADME, organism-based; design: dose 1 mg/kg, route intravenous, time infinity; conditions: in vivo
[15] = Apparent volume of distribution in ICR mouse at 1 mg/kg, iv by LC-MS/MS analysis; assay type: ADME, organism-based; conditions: in vivo, read-out: Vz
[16] = Clearance in ICR mouse at 1 mg/kg, iv by LC-MS/MS analysis; assay type: ADME, organism-based; conditions: in vivo
[17] = Half life in ICR mouse at 10 mg/kg, po by LC-MS/MS analysis; assay type: ADME, organism-based; conditions: in vivo
[18] = Tmax in ICR mouse at 10 mg/kg, po by LC-MS/MS analysis; assay type: ADME, organism-based; conditions: in vivo
[19] = Cmax in ICR mouse at 10 mg/kg, po by LC-MS/MS analysis; assay type: ADME, organism-based; design: dose 10 mg/kg, route oral; conditions: in vivo
[20] = AUC (0 to t) in ICR mouse at 10 mg/kg, po by LC-MS/MS analysis; assay type: ADME, organism-based; conditions: in vivo
[21] = Oral bioavailability in ICR mouse at 10 mg/kg by LC-MS/MS analysis; assay type: ADME, organism-based; conditions: in vivo
NCI-H1975 = assay: Antitumor activity against human NCI-H1975 cells xenografted in Balb/c mouse assessed as tumor growth inhibition at 50 mg/kg/day, po once daily for 14 days measured every 2 to 3 days during compound dosing relative to control; assay type: functional; conditions: read-out: TGI
Procedure, shortened: (§3)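 BALB/c mice, 4–6 weeks old, implanted subcutaneously in the right flank with about 2 × 10^6 H1975 or A431 cells grown in RPMI-1640 with 10% FBS. At 200–400 mm3 tumors, mice were randomized (six/group) and dosed orally once daily with vehicle or inhibitor for 14 days. Caliper volumes, V = L×W²/2, were taken every 2–3 days; means ± SEM, Student's t test vs vehicle.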

A-431 [22] = assay: Growth inhibition of human A431 cells xenografted in Balb/c mouse at 50 mg/kg/day, po for 14 days measured every 2 to 3 days during compound dosing relative to control; assay type: organism-based; conditions: A-431, po, read-out: GI; procedure, shortened: as §3
Mus musculus [23] = assay: Toxicity in Balb/c mouse xenografted with human NCI-H1975 cells assessed as body weight loss at 50 mg/kg/day, po once daily for 14 days measured every 2 to 3 days during compound dosing; assay type: organism-based; conditions: in vivo
Procedure, shortened: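 A431 or H1975 cells were grown in RPMI-1640 with 10% FBS, and about 2 × 10^6 cells were implanted subcutaneously in the right flank of 4–6-week-old BALB/c mice. At 200–400 mm³, mice were randomized to vehicle or treated groups (n = 6). Dosing was oral, once daily, for 14 days. Body weights were recorded every 2–3 days.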

Mus musculus [24] = assay: Toxicity in Balb/c mouse xenografted with human A431 cells assessed as mortality at 50 mg/kg/day, po once daily for 14 days measured every 2 to 3 days during compound dosing; assay type: organism-based; conditions: in vivo

Q: For C=CC(=O)Nc1cccc(-n2c(=O)n(C(C)C)c(=O)c3cnc(Nc4ccc(N5CCN(C)CC5)cc4OC)nc32)c1, which IC50 [1] is on record?
A: 0.079 µM

Q: What about the IC50 [2] of the same compound?
A: 0.0003 µM

Q: What about the Ratio IC50 (Homo sapiens [3]) of the same compound?
A: 263

Q: And the IC50 (A-431 [4])?
A: 1.56 µM

Q: What about the Ratio IC50 (Homo sapiens [5]) of the same compound?
A: 36

Q: And the solubility [6]?
A: 0.262 mg/mL (≈ 459 µM)

Q: And the “inhibition (INH)” value [7]?
A: Not Active

Q: What about the “inhibition (INH)” value [8] of the same compound?
A: Not Active

Q: What about the Papp A→B at 2.5 h, 2 µM [9] of the same compound?
A: 15 nm/s

Q: And the efflux ratio at 2.5 h, 2 µM [10]?
A: 9.1

Q: What about the half-life at 0.1 µM [11] of the same compound?
A: 1.42 h

Q: And the IC50 (Cytochrome P450 2C9)?
A: > 50 µM

Q: And the IC50 (Cytochrome P450 2C19)?
A: > 50 µM

Q: What about the IC50 (Cytochrome P450 2D6) of the same compound?
A: > 50 µM

Q: And the IC50 (Cytochrome P450 3A4)?
A: 23.9 µM

Q: What about the half-life [12] of the same compound?
A: 0.9 h

Q: What about the Cmax [13] of the same compound?
A: 0.311 µg/mL

Q: And the AUC(0-inf) [14]?
A: 0.186 µg·h/mL

Q: What about the Vd [15] of the same compound?
A: 4.53 L/kg

Q: And the clearance [16]?
A: 5.37 L/h/kg

Q: What about the half-life [17] of the same compound?
A: 1.1 h

Q: And the Tmax [18]?
A: 2 h

Q: And the Cmax [19]?
A: 0.271 µg/mL

Q: And the AUC(0-t) [20]?
A: 0.65 µg·h/mL

Q: And the bioavailability [21]?
A: 35%

Q: What about the inhibition in vivo at 50 mg/kg/day (NCI-H1975) of the same compound?
A: 73%

Q: What about the inhibition at 50 mg/kg (A-431 [22]) of the same compound?
A: 37%

Q: And the Activity (Mus musculus [23])?
A: Non-Toxic

Q: What about the Activity (Mus musculus [24]) of the same compound?
A: Non-Toxic
